ChEMBL document CHEMBL4316598, “Synthesis, antiproliferative and apoptosis induction potential activities of novel bis(indolyl)hydrazide-hydrazone derivatives” (Bioorg Med Chem, 2019)
Active and inactive are the calls of the source. The rule behind the calls is not given here.

Assays:
[1] = biological target: T1, Tyrosine-protein phosphatase non-receptor type 1 (Homo sapiens) (UniProt P18031); test: Inhibition of recombinant human PTP1B using 6,8-difluoro-4-methylumbelliferyl phosphate fluorogenic substrate measured over 30 mins by fluorescence assay
T1 sequence (whole entry): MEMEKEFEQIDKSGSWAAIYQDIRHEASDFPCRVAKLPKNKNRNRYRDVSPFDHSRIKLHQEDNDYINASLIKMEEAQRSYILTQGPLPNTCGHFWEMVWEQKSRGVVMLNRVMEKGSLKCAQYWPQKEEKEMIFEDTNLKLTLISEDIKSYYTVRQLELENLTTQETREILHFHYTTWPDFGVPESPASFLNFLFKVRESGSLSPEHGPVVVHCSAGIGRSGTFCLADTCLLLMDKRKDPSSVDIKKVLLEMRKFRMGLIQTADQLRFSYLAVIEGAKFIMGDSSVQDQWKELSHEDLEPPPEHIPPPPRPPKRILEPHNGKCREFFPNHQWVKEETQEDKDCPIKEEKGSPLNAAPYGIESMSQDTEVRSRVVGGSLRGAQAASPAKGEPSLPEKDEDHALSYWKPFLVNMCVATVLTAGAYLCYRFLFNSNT
Procedure, shortened: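 Recombinant human PTP1B, 1.56 ng/well, in buffer of 25 mM HEPES, 50 mM NaCl, 2.5 mM EDTA, DTT and 0.01 mg/mL human albumin. Preincubated with compound for 30 min in the dark, then DiFMUP added (25 μL of 10 μM solution). Fluorescence read after 10 min (ex 360/em 465 nm). Triplicates; % inhibition relative to PTP inhibitor IV (0.16 mM) and buffer controls.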

[2] = system: HEK293; test: Cytotoxicity against HEK293 cells assessed as reduction in cell viability after 4 hrs by MTT assay; type: cell-based, Homo sapiens; conditions: Homo sapiens, HEK293, 4 h; read-out: IC50
Procedure, shortened: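 MTT: 10,000–20,000 cells/well attached for 16 h, then washed twice with serum-free RPMI. Treated with 1–200 µM for 4 h, 3 parallel runs per concentration. MTT added for 2 h; medium partly removed and isopropanol added. A590 read. Viability = (A treated − A doxorubicin)/(A medium − A doxorubicin)×100. Mean of three experiments, triplicate wells each.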

[3] = organism: Homo sapiens; test: Inhibition of PKA phosphorylation (unknown origin) after 5 to 60 mins by bioluminescence assay
Procedure, shortened: (§1)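 Kinase activity measured with compound at 1, 5, 10 and 50 μM, using a Kinase Reaction Rate Kit. Phosphorylation was followed by bioluminescent monitoring of ATP consumption, with light read at 5 min and 1 h. Staurosporine served as positive control. Data given as % kinase inhibition (% of control activity), from two separate experiments.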

[4] = system: MCF7; test: Induction of ROS generation in human MCF7 cells at 5 uM after 8 hrs by DCFH-DA staining-based fluorescence spectrophotometric analysis relative to control; type: functional
Procedure, shortened: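 DCFH-DA ROS: HeLa or MCF-7 cells at 2×10^6/well cultured 12 h, treated 4 or 8 h; t-BHP (10 μM) is the positive control. DCFH-DA 10 μM added for 10 min at 37 °C, cells washed twice with PBS. Fluorescence read at ex 485/em 520 nm. For the NAC arm, NAC (5 mM) is added to the medium before treatment.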

[5] = biological target: Tyrosine-protein kinase ABL1 (Homo sapiens) (UniProt P00519); test: Inhibition of ABL phosphorylation (unknown origin) at 50 uM after 5 to 60 mins by bioluminescence assay; procedure, shortened: as §1
[6] = biological target: MAP kinase p38 (Homo sapiens) (UniProt O15264+Q15759+Q16539+P53778); test: Activation of MAPK p38 phosphorylation in human HeLa cells assessed as increase in ratio of phosphorylated p38 to total p38 level at 5 uM in presence of p38 kinase inhibitor […] by ELISA; type: cell-based
Procedure, shortened: (§2)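 Cell-based ELISA: HeLa or MCF-7 cells (20×10^3/well) grown overnight at 37 °C, 5% CO2, treated with 5 μM, then fixed and blocked. Probed with rabbit anti-total and anti-phospho P38, JNK or ERK1/2 (1:100), then HRP anti-rabbit IgG. Result is the phospho/total ratio; inhibitor arms use […], […] or SP600125. n=3.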

[7] = system: HeLa; test: Induction of apoptosis in human HeLa cells assessed as up-regulation of total p53 level at 5 uM after 12 hrs by sandwich ELISA; type: functional, cell-based
Procedure, shortened: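 Cells were treated at 5 µM for 12, 24 and 48 h. Lysis was in ice-cold lysis buffer with 1 mM PMSF (5 min on ice), followed by three freeze-thaw cycles and a 10 min spin at 4 °C. Acetylated and total p53 were measured in the supernatant by kit sandwich ELISA, read at 450 nm. The control index is sample absorbance divided by that of untreated cells at the same time. Values are mean ± SD of triplicate experiments.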

[8] = system: MCF7; test: Induction of apoptosis in human MCF7 cells assessed as change in Bid level at 1 to 3 uM after 24 hrs by Western blot analysis; type: functional, cell-based
Procedure, shortened: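 Cells were treated at 1, 3 and 5 µM for 24 h at 37 °C. Lysis was in ice-cold Triton X-100 buffer with protease and phosphatase inhibitors; nuclear proteins were extracted separately. Protein was quantified by BCA. Lysates were separated by electrophoresis, transferred to nitrocellulose and blocked in non-fat milk for 1 h. Primary antibody was applied overnight at 4 °C and secondary for 1 h at 28 °C. Detection was by enhanced chemiluminescence.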

[9] = system: HeLa; test: Induction of nitric oxide production in human HeLa cells at 1 uM measured over 8 hrs by Griess reaction based assay relative to control; type: functional
Procedure, shortened: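 Cells were plated at 2×10⁶ cells/well in 24-well plates for 12 h, then treated at 1, 5 and 10 µM for 8 h at 37 °C. Culture supernatant was mixed with Griess reagent (0.002% N-1-naphthylethylenediamine, 0.5% sulfanilic acid, 14% glacial acetic acid). Nitric oxide was quantified by absorbance at 550 nm.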

[10] = biological target: c-Jun N-terminal kinase, JNK (Homo sapiens) (UniProt P45983+P53779+P45984); test: Activation of JNK phosphorylation in human HeLa cells assessed as increase in ratio of phosphorylated JNK to total JNK level at 5 uM in presence of JNK inhibitor SP600125 by ELISA; type: cell-based; procedure, shortened: as §2
[11] = system: HeLa; test: Induction of apoptosis in human HeLa cells assessed as necrotic cells at 1 uM after 16 hrs by annexin-V FITC/propidium iodide staining based flow cytometric analysis relative to control; type: functional
Procedure, shortened: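 Cells were grown in DMEM with 10% heat-inactivated FBS at 37 °C and 5% CO₂, then plated at 500,000 cells/well in 24-well plates. They were treated from a DMSO stock (DMSO ≤0.1%) for 8, 12 or 16 h. After a PBS wash, cells were resuspended in binding buffer (10 mM HEPES pH 7.4, 2.5 mM CaCl₂, 140 mM NaCl, 0.1% BSA), stained 40 min with FITC-annexin V, then with PI, and run on the flow cytometer immediately. Values are the mean of three independent experiments.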

Sequence of Tyrosine-protein kinase ABL1 (Homo sapiens) (P00519 whole entry): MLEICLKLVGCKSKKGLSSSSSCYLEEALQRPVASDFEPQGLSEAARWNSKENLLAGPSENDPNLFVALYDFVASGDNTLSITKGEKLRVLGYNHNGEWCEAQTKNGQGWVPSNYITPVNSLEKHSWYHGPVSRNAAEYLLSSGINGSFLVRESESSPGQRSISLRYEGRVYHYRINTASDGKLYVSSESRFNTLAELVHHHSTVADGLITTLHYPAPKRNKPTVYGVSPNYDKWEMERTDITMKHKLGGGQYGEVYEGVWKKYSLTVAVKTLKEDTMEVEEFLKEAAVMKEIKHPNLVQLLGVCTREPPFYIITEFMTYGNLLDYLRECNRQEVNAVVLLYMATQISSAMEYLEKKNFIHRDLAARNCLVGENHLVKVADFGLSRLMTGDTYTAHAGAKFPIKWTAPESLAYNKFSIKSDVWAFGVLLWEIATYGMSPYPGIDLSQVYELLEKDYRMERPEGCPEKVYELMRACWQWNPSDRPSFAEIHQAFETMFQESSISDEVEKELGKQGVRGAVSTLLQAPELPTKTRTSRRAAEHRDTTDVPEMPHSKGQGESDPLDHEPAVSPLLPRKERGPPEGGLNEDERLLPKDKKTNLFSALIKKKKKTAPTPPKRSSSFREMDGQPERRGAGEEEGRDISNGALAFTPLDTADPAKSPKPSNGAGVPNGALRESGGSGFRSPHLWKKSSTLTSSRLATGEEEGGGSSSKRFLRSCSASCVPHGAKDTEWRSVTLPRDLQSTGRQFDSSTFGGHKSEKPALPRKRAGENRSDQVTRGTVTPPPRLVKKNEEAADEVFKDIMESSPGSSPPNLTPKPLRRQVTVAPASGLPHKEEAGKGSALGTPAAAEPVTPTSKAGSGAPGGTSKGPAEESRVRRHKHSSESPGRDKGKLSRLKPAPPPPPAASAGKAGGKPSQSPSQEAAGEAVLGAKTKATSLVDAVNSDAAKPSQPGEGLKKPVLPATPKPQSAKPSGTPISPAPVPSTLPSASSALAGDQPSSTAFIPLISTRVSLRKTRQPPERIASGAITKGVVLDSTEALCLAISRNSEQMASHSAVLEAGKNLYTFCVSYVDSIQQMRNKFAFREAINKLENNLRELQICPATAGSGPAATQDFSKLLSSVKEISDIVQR

inhibition [1]: Dose-dependent effect
inhibition [3]: Dose-dependent effect
inhibition [5]: Active
Activity [6]: inactive
Activity [10]: inactive
Compound: Cn1cc(/C=N\NC(=O)c2cn(C)c3ccc(Br)cc23)c2ccccc21
IC50 [2]: > 200 µM
Activity [4]: 48.3%
Activity [7]: Active
Activity [8]: inactive
Activity [9]: 29.8%
Activity [11]: 1.77%
